For 2 compounds, IC50 results are on record in ChEMBL document CHEMBL1143844, “Biochemical studies on the mechanism of human immunodeficiency virus type 1 reverse transcriptase resistance to 1-(beta-D-dioxolane)thymine triphosphate” (Antimicrob Agents Chemother, 2007).

Experiment [1] is described as follows: Inhibition of HIV1 reverse transcriptase 75I/77L/116Y/151M mutant in presence of 5 mM ATP by heteropolymeric DNA polymerase assay. The arrangement: species or system Human immunodeficiency virus 1. In outline: (§1)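 Heteropolymeric DNA polymerase assay with ATP added at 5 mM. Purified HIV-1 RT at 30–100 pM acts on a plate-bound DNA primer with a 5′-A12-(GTCA)5-3′ template. dATP, dGTP, dCTP and BrdUTP at 1.0 μM each. Incubation 180 min at 33°C. BrdUMP incorporation read via anti-BrdU-AP at 405 nm after NaOH dehybridization. IC50 from seven inhibitor concentrations, at least two experiments in duplicate.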

Experiment [2] is described as follows: Inhibition of HIV1 reverse transcriptase 41L/69S-SG/184V/210W/215Y mutant in presence of 5 mM ATP by heteropolymeric DNA polymerase assay. Also on record: species or system Human immunodeficiency virus 1. In outline: as §1
Experiment [3] has as its target T1, Human immunodeficiency virus type 1 reverse transcriptase (Human immunodeficiency virus 1, UniProt Q72547). Description: Inhibition of HIV1 LAI reverse transcriptase wild type LAI by heteropolymeric DNA polymerase assay. The method in brief: (§2)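 Heteropolymeric assay without ATP: plate-bound 18-mer DNA primer (~110 nM) with 50-mer 5′-A12-(GTCA)5 template (190 nM). dATP, dGTP, dCTP and BrdUTP at 1.0 μM each, in HEPES 50 mM pH 7.3, MgCl2 10 mM. RT 30–100 pM, 33°C for 180 min, then NaOH dehybridization and anti-BrdU-AP tracer read at 405 nm. IC50 from seven triphosphate concentrations; two to four runs in duplicate.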

The nature of experiment [4]: Inhibition of HIV1 LAI reverse transcriptase 65R mutant by heteropolymeric DNA polymerase assay. The arrangement: species or system Human immunodeficiency virus 1. The method in brief: (§3)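 Purified p66/p51 HIV-1 RT, or p66 homodimer for 65R, at 30–100 pM (about 1.5–4.5 mU/well). Plate-bound 18-mer DNA primer on a 50-base 5′-A12-(GTCA)5-3′ DNA template. dATP, dGTP, dCTP and BrdUTP at 1.0 μM each, no ATP. Buffer: HEPES 50 mM pH 7.3, 10 mM MgCl2. Incubation 180 min at 33°C, NaOH dehybridization, anti-BrdU-AP tracer, A405. IC50 from seven inhibitor concentrations, at least two experiments in duplicate.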

The target in experiment [5] is T1, Human immunodeficiency virus type 1 reverse transcriptase. In words: Inhibition of HIV1 pNL4-3 reverse transcriptase wild type pNL4-3 by heteropolymeric DNA polymerase assay. The method in brief: as §2
Experiment [6] can be described thus: Inhibition of HIV1 pNL4-3 reverse transcriptase 115F mutant by heteropolymeric DNA polymerase assay. The arrangement: species or system Human immunodeficiency virus 1. The method in brief:
as §3

The nature of experiment [7]: Inhibition of HIV1 reverse transcriptase 41L/69S-SG/210W/215Y mutant in presence of 5 mM ATP by heteropolymeric DNA polymerase assay. The arrangement: species or system Human immunodeficiency virus 1. In outline: as §1
The nature of experiment [8]: Inhibition of HIV1 reverse transcriptase 41L/67N/70R/184V/210W/215Y mutant in presence of 5 mM ATP by heteropolymeric DNA polymerase assay. Also on record: species or system Human immunodeficiency virus 1. The method in brief: as §1
Experiment [9] in a line: Inhibition of HIV1 reverse transcriptase 184V mutant in presence of 5 mM ATP by heteropolymeric DNA polymerase assay. The arrangement: species or system Human immunodeficiency virus 1. In outline:
as §1

Experiment [10] in a line: Inhibition of HIV1 reverse transcriptase wild type HXB2(a) in presence of 5 mM ATP by heteropolymeric DNA polymerase assay. The arrangement: species or system Human immunodeficiency virus 1. In outline:
(§4)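 Heteropolymeric DNA assay with 5 mM ATP added: immobilized 18-mer primer, 5′-A12-(GTCA)5 50-mer template, dATP/dGTP/dCTP/BrdUTP at 1.0 μM each, HEPES 50 mM pH 7.3, MgCl2 10 mM. RT 30–100 pM, incubated at 33°C for 180 min. NaOH strand separation, then anti-BrdU-AP detection at 405 nm. IC50 fitted from seven inhibitor concentrations; two to four runs in duplicate.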

Experiment [11] in a line: Inhibition of HIV1 reverse transcriptase 75I/77L/116Y/151M/184V mutant in presence of 5 mM ATP by heteropolymeric DNA polymerase assay. The arrangement: species or system Human immunodeficiency virus 1. In outline:
as §1

Experiment [12] has as its target T1, Human immunodeficiency virus type 1 reverse transcriptase. In words: Inhibition of HIV1 LAI reverse transcriptase wild type in presence of 5 mM ATP by heteropolymeric DNA polymerase assay. In outline:
as §4

The nature of experiment [13]: Inhibition of HIV1 LAI reverse transcriptase 65R mutant in presence of 5 mM ATP by heteropolymeric DNA polymerase assay. Also on record: species or system Human immunodeficiency virus 1. The method in brief: as §1
The target of experiment [14] is T1, Human immunodeficiency virus type 1 reverse transcriptase. In words: Inhibition of HIV1 pNL4-3 reverse transcriptase wild type pNL4-3 in presence of 5 mM ATP by heteropolymeric DNA polymerase assay. The method in brief:
as §4

The nature of experiment [15]: Inhibition of HIV1 pNL4-3 reverse transcriptase 115F mutant in presence of 5 mM ATP by heteropolymeric DNA polymerase assay. The arrangement: species or system Human immunodeficiency virus 1. The method in brief:
as §1

A short description of experiment [16]: Inhibition of HIV1 reverse transcriptase wild type HXB2(a) by heteropolymeric DNA polymerase assay. Also on record: species or system Human immunodeficiency virus 1. The method in brief: as §2
Experiment [17] can be described thus: Inhibition of HIV1 reverse transcriptase 184V mutant by heteropolymeric DNA polymerase assay. Also on record: species or system Human immunodeficiency virus 1. In outline: as §3
Experiment [18] in a line: Inhibition of HIV1 reverse transcriptase 41L/67N/70R/210W/215Y mutant by heteropolymeric DNA polymerase assay. Also on record: species or system Human immunodeficiency virus 1. The method in brief:
as §3

The nature of experiment [19]: Inhibition of HIV1 reverse transcriptase 41L/67N/70R/184V/210W/215Y mutant by heteropolymeric DNA polymerase assay. Also on record: species or system Human immunodeficiency virus 1. In outline:
as §3

Experiment [20] is described as follows: Inhibition of HIV1 reverse transcriptase 41L/69S-SG/210W/215Y mutant by heteropolymeric DNA polymerase assay. Also on record: species or system Human immunodeficiency virus 1. The method in brief:
as §3

A short description of experiment [21]: Inhibition of HIV1 reverse transcriptase 41L/69S-SG/184V/210W/215Y mutant by heteropolymeric DNA polymerase assay. The arrangement: species or system Human immunodeficiency virus 1. In outline:
as §3

Experiment [22] is described as follows: Inhibition of HIV1 reverse transcriptase 75I/77L/116Y/151M mutant by heteropolymeric DNA polymerase assay. Also on record: species or system Human immunodeficiency virus 1. In outline:
as §3

Experiment [23] is described as follows: Inhibition of HIV1 reverse transcriptase 75I/77L/116Y/151M/184V mutant by heteropolymeric DNA polymerase assay. Also on record: species or system Human immunodeficiency virus 1. The method in brief:
as §3

Turning to `Nc1nc(=O)c2ncn([C@H]3C=C[C@@H](COP(=O)(O)OP(=O)(O)OP(=O)(O)O)C3)c2[nH]1` [CARBOVIR 5'-TRIPHOSPHATE, (-)-], the IC50 in [1] was 11 µM; in [2] it was 6.4 µM; in experiment [3] it was 0.68 µM; in [4] it was 5 µM; in experiment [5], 1.2 µM; in experiment [6], 2.6 µM. The IC50 in [7] was determined as 5.1 µM; in experiment [8], 4.5 µM; in experiment [9], 8.4 µM; in experiment [10], 1.5 µM; in experiment [11], 18 µM; in experiment [12], 0.9 µM. In addition, the IC50 in experiment [13] turned out to be 5.5 µM; in [14], 1.8 µM; in experiment [15], 3.6 µM; in [16], 1.1 µM; in experiment [17] it was 5.5 µM; in experiment [18], 0.9 µM. The IC50 stood at 2.7 µM in [19]; 0.9 µM in experiment [20]; 3.4 µM in [21]; 6.6 µM in experiment [22]; 54 µM in experiment [23].

Take `Nc1nc2c(ncn2[C@H]2CO[C@@H](COP(=O)(O)OP(=O)(O)OP(=O)(O)O)O2)c(=O)[nH]1`: the IC50 was determined as 1.2 µM in experiment [1]; 0.26 µM in experiment [2]; 0.18 µM in experiment [3]; 0.62 µM in [4]; 0.34 µM in experiment [7]; 0.19 µM in experiment [8]. Further, the half-inhibitory concentration (IC50) worked out at 0.2 µM in experiment [9]; 0.15 µM in experiment [10]; 2.4 µM in experiment [11]; 0.2 µM in experiment [12]; 1.3 µM in [13]; 0.12 µM in experiment [16]. In addition, the IC50 in [17] is 0.2 µM; in [18] it was 0.11 µM; in experiment [19], 0.14 µM; in experiment [21], 0.14 µM; in experiment [22] it was 2.5 µM; in experiment [23], 7.2 µM.

In general, IC50 refers to the midpoint of a concentration-inhibition curve.
